Calls of active or inactive are those of the source. Unless noted, the calls are words filed in the database; no cut-off is given here.
Key:
CFBE41o- [1] = assay: Antiproliferative activity against human CFBE41o- cells harbouring CFTR F508del mutant/HS-YFP at 5 uM incubated for 48 hrs; format: toxicity, cell-based
Procedure, shortened: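 Cells plated at 5000/well and treated after 6 h with compound (5 μM) or DMSO. Cell-covered area was followed by the YFP signal over 48 h on a high-content imager. Means ± SEM, n = 6. Three independent experiments; ANOVA with Dunnett test.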

CFBE41o- [2] = assay: Induction of apoptosis in human CFBE41o- cells assessed as increase in apoptosis at 100 uM incubated for 24 hrs by Hoechst 33342 and propidium iodide staining based analysis; format: toxicity, cell-based
Procedure, shortened: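 Cells were plated at 10,000/well and treated after 6 h with compound (5, 20, 100 μM), VX-809 (1 μM), MG132 (50 μM) or DMSO for 24 h. Hoechst 33342 counted total nuclei and propidium iodide counted apoptotic nuclei, by high-content imaging. Means ± SEM; ANOVA with Dunnett test.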

[3] = Aggregation property of the compound in PBS buffer at pH 7.5 by 1D 1H-NMR analysis; format: physicochemical
Procedure, shortened: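 Solubility by 1H 1D NMR and aggregation by WaterLOGSY at 298 K in PBS pH 7.5 with 1 μM ZnCl2, 1 mM DTT, 10% D2O, 1% DMSO-d6. Theoretical concentrations 20, 50 and 100 μM, with 200 μM 4-trifluoromethyl benzoic acid as internal reference. WaterLOGSY: mixing time 1.7 s, relaxation delay 2 s, 256 scans.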

CFBE41o- [4] = assay: Induction of autophagy in human CFBE41o- cells harbouring CFTR F508del mutant assessed as increase in number of autophagic vacuoles at 5 uM incubated for 24 hrs by confocal microscopy based analysis; format: functional, cell-based
Procedure, shortened: (§1)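 CFBE41o– F508del/HS-YFP cells (50,000/well) were treated 24 h with compound (5 μM), VX-809 (1 μM) or DMSO. SAR405 (2 μM) and torin1 (20 nM) were added near the end of incubation. Cells were then loaded with 50 μM MDC in PBS for 10 min at 37 °C, washed, and imaged. MDC spot number was normalized to control. n = 3; ANOVA with Dunnett test.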

[5] = target: Cystic fibrosis transmembrane conductance regulator (Homo sapiens, UniProt P13569, F508DEL); assay: Corrector activity at CFTR F508del mutant in human CFBE41o- cells incubated for 25 mins by microplate reader based analysis; format: cell-based
Cystic fibrosis transmembrane conductance regulator, sequence (P13569 as listed by the source): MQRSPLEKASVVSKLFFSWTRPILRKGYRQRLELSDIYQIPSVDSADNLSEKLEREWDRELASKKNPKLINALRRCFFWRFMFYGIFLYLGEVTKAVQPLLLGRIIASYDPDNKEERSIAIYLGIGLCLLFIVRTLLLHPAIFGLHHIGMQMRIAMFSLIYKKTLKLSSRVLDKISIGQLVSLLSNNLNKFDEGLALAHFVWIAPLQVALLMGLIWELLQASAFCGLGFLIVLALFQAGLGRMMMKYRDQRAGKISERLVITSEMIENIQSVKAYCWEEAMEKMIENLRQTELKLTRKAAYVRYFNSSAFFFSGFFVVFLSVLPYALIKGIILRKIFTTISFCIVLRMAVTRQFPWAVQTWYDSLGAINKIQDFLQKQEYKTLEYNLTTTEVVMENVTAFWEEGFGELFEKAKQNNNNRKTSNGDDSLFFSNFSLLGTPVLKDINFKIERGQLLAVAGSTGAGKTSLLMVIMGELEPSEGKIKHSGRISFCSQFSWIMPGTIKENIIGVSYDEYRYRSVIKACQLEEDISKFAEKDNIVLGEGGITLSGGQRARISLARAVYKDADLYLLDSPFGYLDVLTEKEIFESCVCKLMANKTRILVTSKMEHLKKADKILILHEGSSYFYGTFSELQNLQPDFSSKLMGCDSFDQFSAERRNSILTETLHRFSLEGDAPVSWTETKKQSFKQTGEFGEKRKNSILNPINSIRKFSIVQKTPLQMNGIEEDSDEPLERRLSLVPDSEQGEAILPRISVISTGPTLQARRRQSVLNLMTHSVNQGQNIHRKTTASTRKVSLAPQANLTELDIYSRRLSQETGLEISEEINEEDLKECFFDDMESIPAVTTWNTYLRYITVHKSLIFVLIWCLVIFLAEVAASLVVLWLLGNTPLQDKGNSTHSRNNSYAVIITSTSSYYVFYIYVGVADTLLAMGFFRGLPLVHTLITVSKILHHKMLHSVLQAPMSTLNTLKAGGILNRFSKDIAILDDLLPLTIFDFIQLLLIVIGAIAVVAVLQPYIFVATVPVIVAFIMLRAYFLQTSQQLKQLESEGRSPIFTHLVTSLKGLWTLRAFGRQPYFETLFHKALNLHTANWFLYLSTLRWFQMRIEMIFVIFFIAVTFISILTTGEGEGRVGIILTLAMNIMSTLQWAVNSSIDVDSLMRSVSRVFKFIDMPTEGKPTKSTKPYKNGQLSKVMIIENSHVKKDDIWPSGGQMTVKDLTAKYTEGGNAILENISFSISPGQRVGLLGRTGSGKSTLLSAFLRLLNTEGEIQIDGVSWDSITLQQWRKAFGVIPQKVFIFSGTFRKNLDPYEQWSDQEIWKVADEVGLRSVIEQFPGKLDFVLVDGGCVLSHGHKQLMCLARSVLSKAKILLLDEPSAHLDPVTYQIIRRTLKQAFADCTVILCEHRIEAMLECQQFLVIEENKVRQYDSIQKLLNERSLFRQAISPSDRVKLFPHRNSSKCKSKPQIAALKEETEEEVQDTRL
Procedure, shortened: (§2)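 CFBE41o– cells stably expressing F508del-CFTR and HS-YFP were treated 24 h after seeding; DMSO and VX-809 (1 μM) served as controls. Cells were stimulated 25 min with forskolin (20 μM) plus VX-770 (1 μM). YFP was read for 2 s before and 12 s after iodide injection. Initial slope came from an exponential fit of the final 11 s. Three independent experiments.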

[6] = tested on: Cystic fibrosis transmembrane conductance regulator (Homo sapiens), P13569 [F508del]; assay: Corrector activity at CFTR F508del mutant in human CFBE41o- cells assessed as increase in CFTR mutant activity at 5 uM in presence of VX-809 incubated for 24 hrs; format: cell-based; procedure, shortened: as §2
Cystic fibrosis transmembrane conductance regulator (Homo sapiens), P13569 [F508del], sequence (P13569 as listed by the source): as above

[7] = tested on: Cystic fibrosis transmembrane conductance regulator (Homo sapiens), P13569 [F508del]; assay: Corrector activity at CFTR F508del mutant in human CFBE41o- cells assessed as increase in CFTR mutant activity at 5 uM in presence of VX-445 incubated for 24 hrs; format: cell-based; procedure, shortened: as §2
CFBE41o- [8] = assay: Induction of autophagy in human CFBE41o- cells harbouring CFTR F508del mutant assessed as increase in number of autophagic vacuoles at 2 uM incubated for 3 hrs by confocal microscopy based analysis; format: functional, cell-based; procedure, shortened: as §1
[9] = tested on: Cystic fibrosis transmembrane conductance regulator (Homo sapiens), P13569 [F508del]; assay: Corrector activity at CFTR F508del mutant in human CFBE41o- cells assessed as rescue of CFTR mutant at 10 uM incubated for 24 hrs in presence of VX-445 by Western blot analysis; format: cell-based
[10] = tested on: Cystic fibrosis transmembrane conductance regulator (Homo sapiens), P13569 [F508del]; assay: Corrector activity at CFTR F508del mutant in human CFBE41o- cells assessed as decrease in accumulation of ubiquitylated CFTR at 10 uM incubated for 24 hrs in presence of VX-445 by Western blot analysis; format: cell-based
Procedure, shortened: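 Confluent CFBE41o– F508del cells were treated 24 h, with MG-132 (10 μM) or DMSO in the last 4 h. Lysate (600 μg protein) was immunoprecipitated with rabbit anti-CFTR (2 μg, 1 h RT) and protein A/G beads, then eluted reducing. Samples ran on 4–15% gradient SDS-PAGE and were western blotted. Bands were read by chemiluminescence, with densitometry of ubiquitylated CFTR.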

[11] = target: E3 ubiquitin-protein ligase RNF5 (Homo sapiens) (UniProt Q99942); assay: Binding affinity to recombinant human RNF5 (1 to 117 residues) expressed in Escherichia coli BL21(DE3) at 50 uM by Microscale thermophoresis analysis
E3 ubiquitin-protein ligase RNF5 (Homo sapiens), sequence (Q99942 whole entry, the tested form may be a part): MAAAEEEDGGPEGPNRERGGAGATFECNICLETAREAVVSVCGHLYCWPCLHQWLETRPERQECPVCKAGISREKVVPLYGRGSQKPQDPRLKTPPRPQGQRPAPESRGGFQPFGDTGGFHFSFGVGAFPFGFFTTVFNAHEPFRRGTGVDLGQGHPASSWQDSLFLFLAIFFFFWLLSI
Procedure, shortened: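 Human RNF5 aa 1–117 was expressed GST-tagged in E. coli BL21(DE3) with 0.2 mM IPTG for 5 h at 37 °C. It was purified on glutathione resin, TEV-cleaved, and RED-NHS labelled (5 nM). Binding check was run in PBS with 0.05% Tween-20, 0.1% PEG-8000 and 1 μM ZnCl2, ± 1 mM DTT, at ≤5% DMSO. Medium MST power, 20% excitation.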

CFBE41o- [12] = assay: Induction of autophagy in human CFBE41o- cells harbouring CFTR F508del mutant assessed as increase in number of autophagic vacuoles at 20 nM incubated for 3 hrs by confocal microscopy based analysis; format: functional, cell-based; procedure, shortened: as §1

Activity [3] | SMILES | Activity (CFBE41o- [1]) | also measured
– | COc1ccccc1Cn1c(C)ns/c1=N\C(=N\c1ccccc1)c1ccccc1 | Non-Toxic | Activity (CFBE41o- [2]): Toxic
Not Active | Cc1ns/c(=N\C(=N\c2ccccc2)c2ccccc2)n1Cc1ccccc1 | Non-Toxic | Activity (CFBE41o- [4]): Active; EC50 [5]: 2600 nM; Activity [6]: Active; Activity [7]: Active
Not Active | Cc1ns/c(=N\C(=N\c2ccccc2)c2ccncc2)n1Cc1ccccc1 | Non-Toxic | Activity (CFBE41o- [4]): inactive
– | C[C@@H]1COCCN1c1cc(=O)n2c(n1)N(Cc1cncc(Cl)c1)[C@H](C(F)(F)F)CC2 | – | Activity (CFBE41o- [8]): inactive
– | Cc1ns/c(=N\C(=N\c2ccccc2)c2ccccc2)n1Cc1ccc(F)cc1 | Non-Toxic | Activity (CFBE41o- [4]): inactive
– | Cc1cccc(Cn2c(C)ns/c2=N\C(=N\c2ccccc2)c2ccccc2)c1 | Non-Toxic | –
– | CC(C)(CO)c1cc2cc(NC(=O)C3(c4ccc5c(c4)OC(F)(F)O5)CC3)c(F)cc2n1C[C@@H](O)CO | – | Activity [9]: Active; Activity [10]: Active
– | Cc1ccccc1Cn1c(C)ns/c1=N\C(=N\c1ccccc1)c1ccccc1 | Non-Toxic | –
– | Cc1ns/c(=N\C(=N\c2ccccc2)c2ccccc2)n1Cc1ccc(Br)cc1 | Non-Toxic | Activity (CFBE41o- [4]): Active
Not Active | Cc1ns/c(=N\C(=N\c2ccccc2)c2ccccc2)n1Cc1ccc(C(=O)O)cc1 | – | Activity [11]: Active
Not Active | Cc1ns/c(=N\C(=N\c2ccncc2)c2ccccc2)n1Cc1ccccc1 | – | –
– | Cc1ccc(Cn2c(C)ns/c2=N\C(=N\c2ccccc2)c2ccccc2)cc1 | Non-Toxic | –
Not Active | Cc1ns/c(=N\c2ccccn2)n1Cc1ccccc1 | – | –
– | CCC(=O)N1CCN(c2ccc(-n3c(=O)ccc4cnc5ccc(-c6cnc7ccccc7c6)cc5c43)cc2C(F)(F)F)CC1 | – | Activity (CFBE41o- [12]): Active

Source: ChEMBL document CHEMBL5346963, “Innovative Strategy toward Mutant CFTR Rescue in Cystic Fibrosis: Design and Synthesis of Thiadiazole Inhibitors of the E3 Ligase RNF5” (J Med Chem, 2023)
